Consider seven compounds from paper PMC7224360 (Peptide science (Hoboken, N.J.), 2018).

Entries after “also recorded” stand apart in the source; their conditions may differ.

One series can be described thus: NMR secondary structure. In kind it is physicochemical. To be noted: average of representative NMR conformers, SDS micelles. The essentials:
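Test peptides at 5 mM in 90% H2O/10% D2O, pH 4.5, with perdeuterated SDS (300 mM) added to give a peptide:detergent ratio of 1:60. 1D spectra were recorded at 300–320 K. DQF-COSY, TOCSY and NOESY spectra were acquired, with 340 ms NOESY used for restraints (1.8–2.7, 1.8–3.5 or 1.8–5 Å). CYANA generated 50 structures and the 20 with lowest target function were kept. Structures were energy-minimised and refined with 3JHNHα-derived dihedrals. Secondary shifts are relative to random-coil values.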

Series [1] can be described thus: Circular dichroism spectropolarimetry in membrane-mimetic solvents. In kind it is physicochemical. To be noted: 75 μM peptide; for CD conformation in phosphate buffer: Na2HPO4/KH2PO4 buffer, pH 7.0; for CD conformation in SDS: SDS in phosphate buffer; for CD conformation in methanol: methanol (up to 50%); for CD isodichroic point: SDS titration.
The next series has as its system Gαi3 (N18TG2 membranes). In words: [35S]GTPγS binding, antibody-capture SPA, Gαi3, N18TG2 membranes. It counts as biochemical. The settings on record: for [35S]GTPγS binding to Gαi3 compared with IL4: N18TG2 membranes (5 µg protein), peptides up to 100 µM, IL4 100 µM, n=3-5. The essentials: (§1)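 N18TG2 neuroblastoma membranes (5 µg protein) were incubated with [35S]GTPγS plus WIN55212–2 (1 µM), unphosphorylated IL4 peptide (100 µM) or phosphopeptides (20–100 µM). Captured by SPA with anti-Gαo (n=3–4) or anti-Gαi3 (n=3–5) antibody. Specific binding (CPM) = total minus non-specific. Normalised to mean WIN55212–2 stimulation as 100%. Mean ± SEM; one-way ANOVA with Dunnett's post hoc test.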

Series [2] concerns adenylyl cyclase (AC6) in N18TG2 cells. Nature of the series: Inhibition of forskolin-stimulated cAMP accumulation in N18TG2 cells. It counts as cell-based. The settings on record: for Inhibition of cAMP accumulation at 100 µM versus IL4 or IL4pSer402: forskolin 1 µM, peptide 100 µM, n=3. (Changes in cAMP serve as a functional read-out for many G protein-coupled receptors.)
For series [3] the following is noted: cited from earlier work.
The test system of series [4] is cAMP (Gi/o pathway); Chinese hamster ovary cells without CB1R. The settings on record: cited from earlier work.
The next series concerns Gi/o. The settings on record: cited from earlier work.
Another series deals with Gαo (N18TG2 membranes). In words: [35S]GTPγS binding, antibody-capture SPA, Gαo, N18TG2 membranes. In kind it is biochemical. A digest of the protocol: as §1
[5] abbreviates: at reported concentrations, ANOVA, Dunnett's.

Take RSKDLRHAFRSMFPpSSE [IL4pSer415]: in the series “NMR secondary structure”, the “Distance between Cα carbons of Arg401 and Glu417” value (“Distance between Cα carbons” for short) is recorded as 21.52 Å. In series [1], the “CD conformation in 90% TFE” value is “a slight shift toward helicity was initiated”, the “CD conformation in phosphate buffer” value is on record as “random coil”, the “CD conformation in SDS” value is “induction of α-helix in SDS” and the “CD conformation in TFE” value is recorded as “random coil”. The “CD conformation in methanol” value in series [1] is listed as “random coil”. For the same compound, the “[35S]GTPγS binding to Gαi3 compared with IL4” value in the series with Gαi3 (N18TG2 membranes) is “more efficacious than IL4; also recorded: higher efficacy than IL4”. Besides, the “Inhibition of cAMP accumulation at 100 µM versus IL4 or IL4pSer402” value in series [2] (N18TG2 cells) was “inhibited cAMP accumulation to a greater extent than IL4 or IL4pSer402; also recorded: more efficaciously than IL4 and IL4pSer402”.
With RSKDLRHAFRSMFPSSE [IL4], in the series “NMR secondary structure”, the “Distance between Cα carbons” value worked out at 26 Å. In addition, the “Conformation of unphosphorylated IL4 in SDS micelles” value in series [3] (SDS micelles, CD and NMR) is listed as “induced significant helical structure”. Also, the “CD conformation of unphosphorylated IL4 in aqueous environment” value in series [3] (aqueous) is given as “random coil conformation”. Also, the “Reduction of cAMP levels” value in series [4] (CB1R-independent) is “able to reduce cAMP levels in a CB1R-independent manner”. For the same compound, the “Functional activity in absence of CB1R expression” value in series [4] (Chinese hamster ovary cells without CB1R) is “still functional”. Further, the “Autonomous G protein activation” value in the series with Gi/o is reported as “can activate G proteins autonomously as a pepducin”.
Regarding `Cc1c(C(=O)c2cccc3ccccc23)c2cccc3c2n1[C@H](CN1CCOCC1)CO3` [WIN55212–2, reference compound], the “% over stimulation by WIN55212–2, Go” value with Gαo (N18TG2 membranes) (WIN55212–2 1 µM, N18TG2 membranes, anti-Gαo SPA, mean ± SEM) amounted to 19±2.8%. Besides, in the series with Gαo (N18TG2 membranes) (setting [5]), the “Significance of Gαo stimulation versus basal” value is recorded as “significantly different from basal”. Also, the “Significance of Gi3 stimulation by WIN55212–2 versus IL4” value in the series with Gαi3 (N18TG2 membranes) (ANOVA, Dunnett's, **P<0.005) is reported as “significantly different compared to IL4 in Gi3”. Further, the “% over stimulation by WIN55212–2, Gi3” value in the series on Gαi3 (N18TG2 membranes) (WIN55212–2 1 µM, N18TG2 membranes, anti-Gαi3 SPA, mean ± SEM) was found to be 62.7 ±6.6%. Further, the “Significance of Gαi3 stimulation versus basal” value in the series with Gαi3 (N18TG2 membranes) (setting [5]) is “significantly different from basal”.
Turning to `CN(C)CCCn1cc(C2=C(c3c[nH]c4ccccc34)C(=O)NC2=O)c2ccccc21` [bisindolylmaleimide 1, reference compound], the “Effect of PKC inhibitor on bradykinin augmentation of CP55940 response” value in series [2] (N18TG2 cells, bisindolylmaleimide I 100 nM, bradykinin 100 nM, Fig. 7C) is recorded as “reversed by the PKC inhibitor”.
Take `CCCCCCC(C)(C)c1ccc([C@@H]2C[C@H](O)CC[C@H]2CCCO)c(O)c1` [CP55940, reference compound]: in series [2] (N18TG2 cells, CP55940 versus CP55940 plus SR141716, **P<0.005), the “Effect of SR141716 on inhibition of cAMP accumulation by CP55940” value was “Significant difference was found between CP55940 and CP55940 plus SR141716”. Further, the “CP55940-inhibited cAMP with versus without bradykinin, significance” value in series [2] (forskolin 1 µM or secretin 30 nM, *P<0.05, **P<0.005, n=3–7) is “significant difference was found comparing the effect of CP55940 with and without BK”.
On to RpSKDLRHAFRSMFPSSE [IL4pSer402], for which the “Distance between Cα carbons” value in the series “NMR secondary structure” was determined as 23.61 Å. Further, in series [1], the “CD conformation in 90% TFE” value is recorded as “α-Helical conformation”, the “CD conformation in SDS” value is “α-Helical conformation” and the CD isodichroic point was determined as 203 nm. In series [1] (CD), the “Lowest TFE concentration inducing helical conformation” value was 40 % TFE and the “Methanol concentration at which helical conformation is induced” value is on record as 50 % methanol. Further, the “[35S]GTPγS binding to Gαi3 compared with IL4” value with Gαi3 (N18TG2 membranes) is “not different between IL4 and IL4pSer402”.
For the compound RSKDLRHAFRpSMFPSSE [IL4pSer411], the “Distance between Cα carbons” value in the series “NMR secondary structure” was 23.68 Å. In series [1], the “CD conformation in phosphate buffer” value was “random coil structure”, the “CD conformation in SDS” value is reported as “characteristics of α-helical structure”, the CD isodichroic point came out at 203 nm and the “CD conformation in TFE” value is listed as “random coil structure”. The “CD conformation in methanol” value in series [1] is given as “random coil structure”. In addition, the “CD negative minimum wavelength in phosphate buffer” value in series [1] (phosphate buffer pH 7.0) turned out to be 198 nm. The “Significance of Gαo stimulation versus WIN55212–2 and IL4” value with Gαo (N18TG2 membranes) (ANOVA, Dunnett's, ***P<0.0001) is “significantly different compared to WIN55212–2 and IL4”. Besides, the “[35S]GTPγS binding to Gαo, fold greater than WIN55212–2 or IL4” value in the series on Gαo (N18TG2 membranes) (N18TG2 membranes, WIN55212–2 1 µM, IL4 100 µM) stood at 3 fold. Besides, the “Significance of Gi3 stimulation versus WIN55212–2 (not versus IL4)” value in the series with Gαi3 (N18TG2 membranes) (ANOVA, Dunnett's, *P<0.05) is “significantly different compared to WIN55212–2 but not IL4”. Further, the “[35S]GTPγS binding to Gαi3 compared with IL4” value in the series with Gαi3 (N18TG2 membranes) is listed as “more efficacious than IL4”. For the same compound, the “Inhibition of cAMP accumulation at 100 µM versus IL4 or IL4pSer402” value in series [2] (N18TG2 cells) was “inhibited cAMP accumulation to a greater extent than IL4 or IL4pSer402; also recorded: more efficaciously than IL4 and IL4pSer402”.
